In ChEMBL document CHEMBL1221177, “Secramine inhibits Cdc42-dependent functions in cells and Cdc42 activation in vitro” (Nat Chem Biol, 2006) one finds inhibition, Activity and IC50 data, which are given here for five molecules.

The source made the active and inactive calls. The rule behind the calls is not given here.

Test [1] is filed under the species Xenopus laevis. In words: Inhibition of actin polymerization in N-WASP VCA-stimulated Xenopus laevis egg extract at 10 uM after 1.5 mins by fluorescence assay. The essentials: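 Xenopus laevis egg extract added at 4 °C to vehicle or compound, followed by VCA polypeptide. Pyrene-actin polymerization then followed by fluorescence in a cuvette at 21 °C.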
Test [2] has as its system BSC-1. In words: Inhibition of VSVG-EGFP anterograde transport from endoplasmic reticulum to golgi complex of african green monkey BSC1 cells at 12.5 uM after 3 hrs by epifluorescence microscopy. The format is functional, cell-based. To be noted: Chlorocebus aethiops. The essentials:
(§1)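 BS-C-1 monkey kidney cells expressing temperature-sensitive VSVG-EGFP, held at 40 °C to trap cargo in the ER, then shifted to 32 °C in 100 µg ml-1 cycloheximide. Compound or vehicle (1% DMSO) present during transport. Cells fixed 3 h after release and imaged by wide-field fluorescence. Surface versus perinuclear (beta-COP-costained Golgi) cargo scored. IC50 from dose-response curves, s.e.m. (n = 4).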

In test [3] the target is Cdc42 protein (Xenopus laevis) (UniProt Q9DDV6). In words: Inhibition of CDC42-mediated actin polymerization in PIP2-stimulated Xenopus laevis egg extract at 0.1 to 100 uM by fluorescence assay.
Sequence of Cdc42 protein (Xenopus laevis) (Q9DDV6 as listed by the source): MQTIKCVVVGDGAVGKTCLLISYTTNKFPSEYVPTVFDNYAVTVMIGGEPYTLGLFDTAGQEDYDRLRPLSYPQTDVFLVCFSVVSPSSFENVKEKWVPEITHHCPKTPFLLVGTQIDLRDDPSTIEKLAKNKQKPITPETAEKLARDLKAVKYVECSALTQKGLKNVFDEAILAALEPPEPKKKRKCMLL
In test [4] the target is T1, Cell division control protein 42 homolog (Homo sapiens, UniProt P60953). In words: Effect on nucleotide binding activity of PIP2-stimulated Cdc42 at 25 uM by liquid scintillation counting.
Target sequence in this assay (P60953 whole entry, looked up): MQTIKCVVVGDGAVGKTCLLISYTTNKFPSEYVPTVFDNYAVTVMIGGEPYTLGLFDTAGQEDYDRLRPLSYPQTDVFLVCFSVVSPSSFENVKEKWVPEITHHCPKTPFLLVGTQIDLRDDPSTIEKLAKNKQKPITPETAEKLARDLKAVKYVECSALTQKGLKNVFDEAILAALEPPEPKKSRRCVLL
In test [5] the target is T1, Cell division control protein 42 homolog. In words: Inhibition of nucleotide exchange activity of PIP2-stimulated Cdc42 at 25 uM by liquid scintillation counting.
Target sequence in this assay (P60953 whole entry, looked up): as above
Test [6] addresses Cdc42 protein (Xenopus laevis) (UniProt Q9DDV6). In words: Inhibition of PIP2 liposome-stimulated Cdc42 activation in Xenopus laevis egg extract assessed as inhibition of association of Cdc42(GTPgammaS) with GST-PBD at 50 uM by Western blot analysis. The essentials: (§2)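 Xenopus egg extract (8 mg/ml) with 0.2 mM ATP and 10 µM latrunculin B at 4 °C, moved to 25 °C; compound or vehicle 5 min, then 20 µM GTPγS and 20 µM PIP2 liposomes (48:48:4) 10 min, then 2.5 µM GST-PBD 10 min. Lysis buffer plus glutathione-Sepharose, 45 min at 4 °C; bound Cdc42 by western blot.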

Test [7] deals with T1, Cell division control protein 42 homolog. In words: Effect on GEF interaction with PIP2-stimulated Cdc42 at 25 uM by liquid scintillation counting.
Target sequence in this assay (P60953 whole entry, looked up): as above
For test [8], the system named is Lipid bilayer. Briefly: Binding affinity to phosphatidylinositol 4,5-bisphosphate liposome assessed as dynamin2-stimulated GTP hydrolysis at 250 uM by scintillation counting. In short, it runs like this:
(§3)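 Truncated His-tagged human dynamin 2 (proline-rich domain, aa 736–866, deleted), expressed in BL21, mixed with PIP2 liposomes (65:32:3 PC:PI:PIP2, 0.1-µm extruded) and compound in 1% DMSO vehicle. 20 µM [γ-32P]GTP added in Tris pH 7.5/150 mM NaCl/2.5 mM MgCl2/DTT, 25 °C. After 20 min, charcoal-quenched aliquot centrifuged and released 32P-phosphate scintillation counted; s.e.m., n = 3.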

Test [9] is filed under the species Xenopus laevis. Briefly: Inhibition of actin polymerization in N-WASP VCA-stimulated Xenopus laevis egg extract at 20 uM after 1.5 mins by fluorescence assay.
In test [10] the target is T1, Cell division control protein 42 homolog. Briefly: Inhibition of GEF-independent nucleotide exchange activity of prenylated Cdc42 assessed as protein dissociation from […] complex at 100 uM after 3 mins in presence of 4 mM Mg2+ chelator EDTA.
Target sequence in this assay (P60953 whole entry, looked up): as above
Test [11] deals with Cdc42 protein (Xenopus laevis) (UniProt Q9DDV6). In words: Effect on GST-PBD binding to recombinant nonprenylated Cdc42 in PIP2 liposome-stimulated Xenopus laevis egg extract at 50 uM by Western blot analysis. The essentials: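 Xenopus egg extract treated 5 min with compound or vehicle, then 20 nM recombinant nonprenylated Cdc42 (GTPγS or GDP) 10 min, then GST-PBD 10 min. Pulled down on glutathione-Sepharose and Cdc42 detected by western blot; GST-PBD stained with Ponceau S as loading control.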

Test [12] deals with T1, Cell division control protein 42 homolog. Briefly: Effect on Cdc42-mediated cellular response in human U373MG cells assessed as reorientation of golgi complex 15 uM after 6 hrs by epifluorescence assay. It is filed as cell-based. To be noted: U-373MG ATCC. The essentials: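 Confluent U373MG human astrocytoma monolayer preincubated 1 h with 15 µM compound or vehicle, then scratched. At 0 and 6 h fixed, stained with Hoechst and anti-giantin; cells at wound edge with Golgi in the forward 120° sector facing scratch scored polarized. Epifluorescence; s.e.m., n = 3, >100 cells per condition.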
Target sequence in this assay (P60953 whole entry, looked up): as above

For test [13] the target is unchanged. Briefly: Inhibition of GEF-independent nucleotide exchange activity of nonprenylated Cdc42 at 100 uM after 10 mins in presence of 4 mM EDTA.
Target sequence in this assay (P60953 whole entry, looked up): as above
In the next test the target is Cdc42 protein (Xenopus laevis, UniProt Q9DDV6). In words: Inhibition of CDC42-mediated actin polymerization in PIP2-stimulated Xenopus laevis egg extract after 6 mins by fluorescence assay.
Sequence of Cdc42 protein (Q9DDV6 whole entry): as the sequence (Q9DDV6 as listed by the source) above
In test [14] the test system is BSC-1. In words: Effect on transferrin translocation from golgi complex to endoplasmic reticulum of african green monkey BSC1 cells at 12.5 uM after 2.5 hrs by epifluorescence microscopy. It is filed as functional, cell-based. To be noted: Chlorocebus aethiops.
In test [15] the test system is Lipid bilayer. Briefly: Binding affinity to phosphatidylinositol 4,5-bisphosphate liposome assessed as dynamin2-stimulated GTP hydrolysis at 25 uM by scintillation counting. The essentials:
as §3

For test [16], the target named is Cdc42 protein (Xenopus laevis) (UniProt Q9DDV6). In words: Inhibition of GST-PBD binding to Cdc42 in Xenopus laevis egg extract assessed as Cdc42(GTPgammasS) activation at 50 uM treated before addition of GST-PBD by Western blot analysis.
Test [17] deals with Lipid bilayer. Briefly: Binding affinity to phosphatidylinositol 4,5-bisphosphate liposome at 50 uM by electron microscopy. The essentials: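 PIP2 liposomes (100 µM) incubated with compound or 1% DMSO, with 1% Triton X-100 as comparator. Samples in reaction buffer adsorbed on glow-discharged carbon grids, negatively stained with 1.2% uranyl acetate and imaged by EM at 80 kV.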

The test system of test [18] is BSC-1. Briefly: Effect on perinuclear localization of trans-Golgi network in african green monkey BSC1 cells at 12.5 uM after 2.5 hrs by epifluorescence microscopy. The format is functional, cell-based. To be noted: Chlorocebus aethiops.
In test [19] the test system is BSC-1. In words: Inhibition of VSVG-EGFP anterograde transport from endoplasmic reticulum to plasma membrane of african green monkey BSC1 cells after 3 hrs by epifluorescence microscopy. The format is functional, cell-based. The conditions noted are these: Chlorocebus aethiops, BSC-1, 3 h. The essentials: as §1
Test [20] deals with BSC-1. Briefly: Effect on transferrin endocytosis in african green monkey BSC1 cells at 12.5 uM after 2.5 hrs by epifluorescence microscopy. The conditions noted are these: Chlorocebus aethiops. It is filed as functional, cell-based.
Test [21] has as its target Cdc42 protein (Xenopus laevis) (UniProt Q9DDV6). In words: Inhibition of GST-PBD binding to Cdc42 in Xenopus laevis egg extract assessed as Cdc42(GTPgammasS) activation at 50 uM treated after addition of GST-PBD by Western blot analysis.
In test [22] the test system is MDCK. Briefly: Increase in p75-GFP transport from golgi complex of MDCK cells at 10 uM after 20 mins by fluorescence assay. It is filed as functional, cell-based. The conditions noted are these: Canis lupus familiaris. In short, it runs like this: (§4)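 Nonpolarized MDCK cells expressing NCAM-GFP or p75-GFP in 0.5% BSA; cargo held in Golgi at 20 °C for 30–60 min, then compound or vehicle for 20 min before shift to 32 °C. Perinuclear GFP normalized to total cell fluorescence, expressed as % of t = 0 Golgi signal; s.d., n = 2, 20 cells per condition.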

Test [23] relates to MDCK. In words: Decrease in NCAM-GFP transport from golgi complex of MDCK cells at 10 uM after 20 mins by fluorescence assay. It is filed as functional, cell-based. To be noted: Canis lupus familiaris. The essentials:
as §4

For test [24], the target named is T1, Cell division control protein 42 homolog. Briefly: Inhibition of Cdc42 binding to PIP2 liposomes at 100 uM after 10 mins. The essentials:
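Pure 0.5 µM prenylated Cdc42-RhoGDI1 complex, 1 µM RhoGDI1, 1 mM PIP2 liposomes, 100 µM compound or 2% DMSO in reaction buffer, 25 °C. After 10 min, spun 10 min at 200,000g; pellet dot-blotted with anti-Cdc42, quantified and normalized to vehicle; s.e.m., n = 4.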

In test [25] the target is Cdc42 protein (Xenopus laevis) (UniProt Q9DDV6). In words: Inhibition of PIP2 liposome-stimulated Cdc42 activation in Xenopus laevis egg extract assessed as inhibition of association of Cdc42(GTPgammaS) with GST-PBD at 1 to 25 uM by Western blot analysis. In short, it runs like this: as §2
Test [26] has as its target Cell division control protein 42 homolog (Rattus norvegicus) (UniProt Q8CFN2). In words: Inhibition of Cdc42 binding to rat liver golgi membrane at 10 to 150 uM by Western blot analysis. In short, it runs like this:
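Bovine brain cytosol incubated with compound or 1% DMSO, then 20 µM GTPγS and 0.2 mg/ml rat liver Golgi membranes added. Membrane-bound Cdc42 and β-COP analyzed by western blot.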

Test [27] has as its target T1, Cell division control protein 42 homolog. Briefly: Inhibition of GEF-independent nucleotide exchange activity of prenylated Cdc42 after 3 mins in presence of 4 mM Mg2+ chelator EDTA. The essentials: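 GDP/[35S]GTPγS exchange by 0.5 µM prenylated Cdc42-RhoGDI1 complex with 1 µM RhoGDI1 and 100 µM PIP2 liposomes, 4 mM EDTA replacing GEF, in Tris pH 7.5 reaction buffer at 25 °C. Started with 10 µM [35S]GTPγS; reactions sampled at 3 min, filtered on nitrocellulose and scintillation counted; s.e.m., n = 3.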
Target sequence in this assay (P60953 whole entry): as the sequence (P60953 whole entry, looked up) above

Sequence of Cell division control protein 42 homolog (Rattus norvegicus) (Q8CFN2 whole entry, looked up): as the sequence (P60953 whole entry, looked up) above

For `C/C1=C/C(=O)O[C@@H]2C[C@@H](CC[C@H](C)/C=C\CC1)O[C@@](O)([C@@H]1CSC(=O)N1)C2`, the inhibition result in the test listed under Xenopus laevis [1] was “Active”.
For `COc1ccc(CS[C@@H]2C/C(=N/OCc3ccccc3)C[C@H]3Oc4c(Br)c(OCC5CC5)cc5c4[C@]32C[C@@H](CO)N(C(C)=O)C5)cc1`, the inhibition entry (in the test on BSC-1 [2]; in test [5]; in test [6]) was “inactive” throughout. In addition, the result in test [3], in [4] and in [7] was inactive.
`NC[C@@H]1O[C@H](O[C@H]2[C@@H](O)[C@H](O[C@@H]3[C@@H](O)[C@H](N)C[C@H](N)[C@H]3O[C@H]3O[C@H](CN)[C@@H](O)[C@H](O)[C@H]3N)O[C@@H]2CO)[C@H](N)[C@@H](O)[C@@H]1O`: the outcome in the test with Lipid bilayer [8] was Active.
Regarding `COc1ccc(CS[C@@H]2C/C(=N/OCc3ccccc3)C[C@H]3Oc4c(Br)c(OCC5CC5)cc5c4[C@]32C[C@@H](CO)NC5)cc1` [SECRAMINE A], the inhibition result (in the test on BSC-1 [2]; in the test filed under Xenopus laevis [9]; in test [10]; in test [13]; in test [21]) was “inactive” each time. Moreover, the result (in test [11]; in the test with BSC-1 [14]; in the test on Lipid bilayer [15]; with Lipid bilayer [17]; in test [4]; with BSC-1 [18]) was inactive. Also, the outcome (with BSC-1 [20]; in test [7]) was inactive. Besides, the Activity in [12] is 45%. Also, the IC50 at Cdc42 protein is 1 µM; in the test on BSC-1 [19], 12 µM; in test [27] it was 9 µM. Also, the inhibition entry (in test [16]; with MDCK [22]; in [5]; with MDCK [23]; in test [24]; in test [25]) was “Active” in each case. Moreover, the inhibition result in test [26] was “Active”. The result in test [3] was Active.
Regarding `CO/N=C1\C[C@H]2Oc3c(Br)c(OCC4CC4)cc4c3[C@@]2(C[C@@H](CO)NC4)[C@H](SCc2ccc(OC)cc2)C1` [SECRAMINE B], the inhibition entry (in the test with BSC-1 [2]; in test [10]) was “inactive” each time. Besides, the concentration for half-maximal inhibition (IC50) at Cdc42 protein was found to be 3 µM; with BSC-1 [19], 12 µM; in test [27], 7 µM. Also, in [3], the result was Active. In addition, the outcome in test [4] and in test [7] was inactive. For the same molecule, the inhibition entry in [5] is “Active”.
